The record followed here is ChEMBL document CHEMBL4376862, “Synthesis and evaluation of novel chlorophyll a derivatives as potent photosensitizers for photodynamic therapy” (Eur J Med Chem, 2020).

Data set [1] deals with Mus musculus. The data set can be described thus: Phototoxicity in ICR mouse assessed as ear weight at 0.45 mg/kg, iv followed by 10 mW/cm2 light irradiation for 10 mins at 5 days after drug challenge measured after 1 day of light irradiation (reference value: 12.9 +/- 1.4 mg). The format is organism-based. The conditions noted are these: in vivo.
Data set [2] can be described thus: Drug uptake in BALB/c nude mouse xenografted with A549 cells assessed as drug level in spleen at 0.3 mg/kg, iv measured at 12 hrs by fluorescence assay. The format is ADME, organism-based. Conditions: in vivo. In a few lines:
(§1)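 A549 tumor-bearing mice dosed via tail vein (1 mg/kg in methods; 0.3 mg/kg in text) at tumors ~150–170 mm3, n = 3; whole-body imaging 0–24 h; at 6 and 12 h mice killed, heart, liver, spleen, lung, kidney, brain, tumor imaged ex vivo, excitation 420 nm, emission 650 nm.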

For data set [3], the system named is A549. The experiment in a line: Photodynamic antitumor activity against human A549 cells xenografted in BALB/c nude mouse assessed as vascular rupture at 0.3 mg/kg, iv incubated for 24 hrs followed by laser light irradiation at 120 J/cm2 measured 24 hrs post light irradiation by H and E staining based histopathological analysis. It is filed as functional, organism-based. Put shortly: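 Tumors from PDT-treated A549 xenograft mice (0.3 mg/kg i.v., 650 nm laser 120 J/cm2 at 24 h) excised, fixed in 4% formaldehyde in PBS, paraffin-embedded, sectioned, H&E stained.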
(In xenograft studies the graft and the host belong to different species.)

Data set [4] concerns A549. The data set can be described thus: Induction of apoptosis in human A549 cells assessed as early apoptotic cell in presence of 1J/cm2 light irradiation measured after 4 hrs by annexin V-FITC and propidium iodide staining based flow cytometric analysis (reference value: 0.07%). It is filed as functional. Put shortly:
(§2)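 After PDT at 1 J/cm2, A549 cells collected 4 h later, stained with annexin V-FITC and propidium iodide per kit instructions; flow cytometry with at least 10,000 events per sample.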
For orientation: A flow cytometer gives signals particle by particle.

Data set [5] deals with A549. The experiment in a line: Induction of apoptosis in human A549 cells assessed as early apoptotic cell incubated for 4 hrs under dark condition by annexin V-FITC and propidium iodide staining based flow cytometric analysis (reference value: 0.07%). Conditions: a549, 4 h.
Data set [6] deals with A549. The experiment in a line: Induction of apoptosis in human A549 cells assessed as late apoptotic cell incubated for 4 hrs under dark condition by annexin V-FITC and propidium iodide staining based flow cytometric analysis (reference value: 0.05%). Conditions: a549, 4 h.
Data set [7] is described as follows: Drug localization in endoplasmic reticulum of human A549 cells at 1 uM after 4 hrs by DiOC6(3) ER-tracker green based fluorescence microscopic method. It is filed as ADME, subcellular. Conditions: a549, 4 h. In a few lines:
(§3)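 A549 cells on coverslips at 1×10^4 cells/mL exposed to […] (so in the source) photosensitizer in complete medium for 4 h, washed, fixed in 4% paraformaldehyde 20 min, then probed 30 min at 37 °C with Mito-Tracker Green, Lyso-Tracker Blue or ER-Tracker Green; fluorescence microscopy, three repeats, minimal ambient light.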

The nature of data set [8]: Absorption property of compound in DMSO assessed as strong absorption wavelength at 1 x 10^-3 M by UV-spectra analysis. The format is physicochemical. Conditions: 1000 µM. Put shortly:
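Stocks 1 mM in DMSO; spectra run over […] range (units as printed), 300–800 nm in 1 nm steps, room temperature, quartz cuvettes, UV-vis spectrophotometer.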

Data set [9] in a line: Emission property of a compound in DMSO assessed as red shift at 5 uM on excitation with light at 410 to 415 nm by 3D fluorescence spectra analysis. It is filed as physicochemical. In a few lines:
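Stock 1 mM in DMSO, measured at […] (so in the source); excitation scanned 350–640 nm, emission 600–750 nm, 1 nm steps, room temperature, quartz cuvettes; 3D fluorescence matrix spectra recorded.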

Data set [10] is described as follows: Drug localization in lysosome of human A549 cells at 1 uM after 4 hrs by lyso-tracker blue based fluorescence microscopic method. It is filed as ADME, subcellular. The conditions noted are these: a549, 4 h. In a few lines: as §3
In data set [11] the test system is Mus musculus. The experiment in a line: Phototoxicity in ICR mouse assessed as ear weight at 0.45 mg/kg, iv followed by 10 mW/cm2 light irradiation for 10 mins at 7 days after drug challenge measured after 1 day of light irradiation (13.2 +/- 1.6 mg). It is filed as organism-based. The conditions noted are these: in vivo.
A short description of data set [12]: Drug uptake in BALB/c nude mouse xenografted with A549 cells assessed as drug level in tumor tissue at 0.3 mg/kg, iv measured at 12 hrs by fluorescence assay. It is filed as ADME, organism-based, Neoplasm. Conditions: in vivo. Put shortly: as §1
The next data set deals with Cavia porcellus. The experiment in a line: Phototoxicity in guinea pig assessed as change in back skin weight 4.5 mg/kg, iv followed by 10 mW/cm2 light irradiation for 10 mins measured after 1day of light irradiation (reference value: 72.4 +/- 3.1 mg). It is filed as organism-based. Conditions: in vivo, 24 h.
Data set [13] can be described thus: Induction of singlet oxygen generation in DMF solution assessed as singlet oxygen quantum yield by measuring reduction in TEMP irradiated with 650 nanometer laser light in every 20 secs by ESR assay. The format is functional. Put shortly: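 ESR at room temperature: 9.65 GHz microwave frequency, 15 mW power, 3400–3500 G scan field, 0.8 G modulation amplitude, 15.5 s scan time, 32 scans.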

Data set [14] has as its system A549. The experiment in a line: Induction of apoptosis in human A549 cells assessed as necrosis incubated for 4 hrs under dark condition by annexin V-FITC and propidium iodide staining based flow cytometric analysis (reference value: 0.00%). It is filed as cell-based. Conditions: a549, 4 h.
In data set [15] the test system is A549. The experiment in a line: Induction of apoptosis in human A549 cells assessed as late apoptotic cell in presence of 1J/cm2 light irradiation measured after 4 hrs by annexin V-FITC and propidium iodide staining based flow cytometric analysis (reference value: 0.05%). It is filed as functional. Put shortly:
as §2

Data set [16] relates to Mus musculus. The data set can be described thus: Phototoxicity in ICR mouse assessed as change in auricles 0.45 mg/kg, iv in presence of 10 mW/cm2 light irradiation for 10 mins upto 7 days measured after 1day of light irradiation by H and E staining based microscopic analysis. The format is organism-based. The conditions noted are these: in vivo.
Data set [17] in a line: Drug uptake in BALB/c nude mouse xenografted with A549 cells assessed as drug level in tumor tissue at 0.3 mg/kg, iv measured upto 24 hrs by fluorescence assay. The format is ADME, organism-based, Neoplasm. The conditions noted are these: in vivo. In a few lines:
as §1

Data set [18] relates to A549. The experiment in a line: Induction of apoptosis in human A549 cells assessed as necrotic cell in presence of 1J/cm2 light irradiation measured after 4 hrs by annexin V-FITC and propidium iodide staining based flow cytometric analysis (reference value: 0.00%). It is filed as functional. In a few lines:
as §2

Data set [19] relates to A549. The experiment in a line: Photodynamic antitumor activity against human A549 cells xenografted in BALB/c nude mouse assessed as survival time at 0.3 mg/kg, iv incubated for 24 hrs followed by laser light irradiation at 120 J/cm2 measured up to 70 days. It is filed as functional, organism-based. Put shortly: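 Nude mice bearing A549 xenografts, 0.3 mg/kg drug i.v. then 650 nm laser 120 J/cm2 at 180 mW/cm2 after 24 h; survival shown as Kaplan-Meier with log-rank test, n = 5.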

Data set [20] concerns Mus musculus. The data set can be described thus: Phototoxicity in ICR mouse assessed as ear weight at 0.45 mg/kg, iv followed by 10 mW/cm2 light irradiation for 10 mins at 3 days after drug challenge measured after 1 day of light irradiation (reference value: 12.8 +/- 1.5 mg). The format is organism-based. The conditions noted are these: in vivo.
A short description of data set [21]: Induction of apoptosis in human A549 cells assessed as viable cells incubated for 4 hrs under dark condition by annexin V-FITC and propidium iodide staining based flow cytometric analysis (reference value: 99.88%). The conditions noted are these: read-out: Activity. It is filed as cell-based.
Data set [22] relates to A549. The data set can be described thus: Induction of apoptosis in human A549 cells assessed as caspase-3 activity using Ac-DEVD-pNA as substrate in presence of laser light irradiation measured upto 12 hrs. It is filed as functional, cell-based.
Data set [23] can be described thus: Drug uptake in BALB/c nude mouse xenografted with A549 cells assessed as drug level in kidney at 0.3 mg/kg, iv measured at 12 hrs by fluorescence assay. The format is ADME, organism-based. The conditions noted are these: in vivo. In a few lines:
as §1

The source made the active and inactive calls. The rule behind the calls is not given here.

As to `CCC1=C(C)c2cc3[nH]c(cc4nc(c5c6[nH]c(cc1n2)c(C)c6C(=O)C5)[C@@H](CCC(=O)NCC(=O)CCC(=O)O)[C@@H]4C)c(C)c3C(C)OCCO` (stereo partly drawn), the Activity was 12.9 mg in the data set on Mus musculus [1]; 28.92% with A549 [4]; 4.63% in the data set on A549 [5]; 4.7% in the data set with A549 [6]; 660 to 670 nm in data set [8]; 661 to 669 nm in data set [9]. In addition, the Activity with Mus musculus [11] was 13.4 mg; in the data set on Cavia porcellus it was 74.3 mg; in the data set with A549 [14], 2.75%; in the data set with A549 [15] it was 67.73%; in the data set with Mus musculus [16], “Non-Toxic”; with A549 [18] it was 0.7%. The Activity with Mus musculus [20] worked out at 13.2 mg. Besides, the Drug uptake result was “Not Active” in data set [2]; “Active” in data set [7]; “Active” in data set [10]; “Active” in data set [12]; “Active” in data set [17]; “Not Active” in data set [23]. Besides, the outcome (in the data set with A549 [3]; in data set [13]; in the data set on A549 [19]; with A549 [22]) was Active. The viability at 4 h in data set [21] was determined as 87.8%.

On to `CCCCOC(C)c1c(C)c2cc3nc(c4c5[nH]c(cc6nc(cc1[nH]2)C(C)=C6CC)c(C)c5C(=O)C4)[C@@H](CCC(=O)NCC(=O)CCC(=O)O)[C@@H]3C` (stereo partly drawn), for which the Activity in the data set on Mus musculus [1] is 13.5 mg; in the data set on A549 [4], 2.07%; with A549 [5], 3.16%; in the data set with A549 [6] it was 4.78%; in data set [8], 660 to 670 nm; in data set [9], 661 to 669 nm. Besides, the Activity in the data set with Mus musculus [11] is listed as 12.9 mg; with Cavia porcellus, 75.2 mg; in the data set on A549 [14], 2.3%; in the data set with A549 [15], 83.88%; in the data set with Mus musculus [16] it was “Non-Toxic”; with A549 [18], 10.92%. The Activity with Mus musculus [20] came out at 13.1 mg. The Drug uptake result in [2] is reported as “Not Active”; in data set [7], “Active”; in data set [10], “Active”; in [12], “Active”; in [17], “Active”; in [23] it was “Not Active”. Moreover, the outcome (in the data set on A549 [3]; in [13]; in the data set on A549 [19]; in the data set with A549 [22]) was Active. In data set [21], the viability at 4 h was 89.8%.
